Test results published in ChEMBL document CHEMBL1949646, “Design, synthesis, in vitro antimicrobial and anticancer activity of novel methylenebis-isoxazolo[4,5-b]azepines derivatives” (Eur J Med Chem, 2012).
≈ marks a conversion by molar mass, not a printed value.

Assays:
Bacillus subtilis = test: Antibacterial activity against Bacillus subtilis after 24 to 28 hrs by agar diffusion method; format: functional
Pseudomonas aeruginosa = test: Antibacterial activity against Pseudomonas aeruginosa after 24 to 28 hrs by agar diffusion method; format: functional
Escherichia coli = test: Antibacterial activity against Escherichia coli after 24 to 28 hrs by agar diffusion method; format: functional
Lactococcus lactis = test: Antibacterial activity against Streptococcus lactis after 24 to 28 hrs by agar diffusion method; format: functional
HEK293 = test: Cytotoxicity against human HEK293 cells after 48 hrs by MTT assay; format: cell-based; conditions: HEK293, 48 h
Outline: (§1)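 Cells kept in a humidified 5% CO2 incubator. Compounds diluted in culture medium and added to wells alongside a vehicle control. After MTT, supernatant removed, formazan dissolved in DMSO, and absorbance read at 540 nm. Percentage growth inhibition calculated. At least three independent assays.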

Aspergillus flavus = test: Antifungal activity against Aspergillus flavus after 5 days by agar diffusion method; format: functional; conditions: 120 h
MCF7 = test: Cytotoxicity against human estrogen receptor-positive MCF7 cells after 48 hrs by MTT assay; format: functional, cell-based; conditions: MCF7, 48 h; outline: as §1
MDA-MB-231 = test: Cytotoxicity against human estrogen receptor-negative MDA-MB-231 cells after 48 hrs by MTT assay; format: functional, cell-based; conditions: MDA-MB-231, 48 h; outline: as §1
Trichoderma viride = test: Antifungal activity against Trichoderma viride after 5 days by agar diffusion method; format: functional; conditions: 120 h

MIC (Bacillus subtilis) [µg/mL]	MIC (Pseudomonas aeruginosa) [µg/mL]	MIC (Escherichia coli) [µg/mL]	MIC (Lactococcus lactis) [µg/mL]	MIC (Aspergillus flavus) [µg/mL]	MIC (Trichoderma viride) [µg/mL]	Compound	IC50 (HEK293) [µM]	IC50 (MCF7) [µM]	IC50 (MDA-MB-231) [µM]
38 (≈ 55.8 µM)	38 (≈ 55.8 µM)	36 (≈ 52.9 µM)	35 (≈ 51.4 µM)	38 (≈ 55.8 µM)	40 (≈ 58.8 µM)	Cc1noc2c1N=C(c1ccccc1O)CC(c1cc(Cc3ccc(O)c(C4CC(c5ccccc5O)=Nc5c(C)noc5C4)c3)ccc1O)C2 (stereo not given)	65.5	44.3	63.4
35 (≈ 51.7 µM)	40 (≈ 59.1 µM)	35 (≈ 51.7 µM)	32 (≈ 47.3 µM)	35 (≈ 51.7 µM)	38 (≈ 56.1 µM)	Cc1ccc(C2=Nc3c(C)noc3CC(c3cc(Cc4ccc(O)c(C5CC(c6ccc(C)cc6)=Nc6c(C)noc6C5)c4)ccc3O)C2)cc1 (stereo not given)	63.4	42.3	61.1
19 (≈ 28.8 µM)	12 (≈ 18.2 µM)	14 (≈ 21.2 µM)	20 (≈ 30.3 µM)	15 (≈ 22.7 µM)	14 (≈ 21.2 µM)	Cc1noc2c1N=C(c1cccs1)CC(c1cc(Cc3ccc(O)c(C4CC(c5cccs5)=Nc5c(C)noc5C4)c3)ccc1O)C2 (stereo not given)	10.3	10.2	18.2
35 (≈ 49.4 µM)	32 (≈ 45.1 µM)	35 (≈ 49.4 µM)	30 (≈ 42.3 µM)	35 (≈ 49.4 µM)	40 (≈ 56.4 µM)	COc1ccc(C2=Nc3c(C)noc3CC(c3cc(Cc4ccc(O)c(C5CC(c6ccc(OC)cc6)=Nc6c(C)noc6C5)c4)ccc3O)C2)cc1 (stereo not given)	57.4	40.4	58.1
30 (≈ 37.2 µM)	30 (≈ 37.2 µM)	27 (≈ 33.5 µM)	25 (≈ 31 µM)	30 (≈ 37.2 µM)	32 (≈ 39.7 µM)	Cc1noc2c1N=C(c1ccc(Br)cc1)CC(c1cc(Cc3ccc(O)c(C4CC(c5ccc(Br)cc5)=Nc5c(C)noc5C4)c3)ccc1O)C2 (stereo not given)	54.5	34.2	51.2
35 (≈ 53.9 µM)	35 (≈ 53.9 µM)	40 (≈ 61.7 µM)	40 (≈ 61.7 µM)	40 (≈ 61.7 µM)	40 (≈ 61.7 µM)	Cc1noc2c1N=C(c1ccccc1)CC(c1cc(Cc3ccc(O)c(C4CC(c5ccccc5)=Nc5c(C)noc5C4)c3)ccc1O)C2 (stereo not given)	85.4	80.6	82.6
28 (≈ 39 µM)	30 (≈ 41.8 µM)	28 (≈ 39 µM)	25 (≈ 34.8 µM)	32 (≈ 44.6 µM)	30 (≈ 41.8 µM)	Cc1noc2c1N=C(c1ccc(Cl)cc1)CC(c1cc(Cc3ccc(O)c(C4CC(c5ccc(Cl)cc5)=Nc5c(C)noc5C4)c3)ccc1O)C2 (stereo not given)	53.3	30.4	52.5
30 (≈ 40.6 µM)	28 (≈ 37.9 µM)	28 (≈ 37.9 µM)	26 (≈ 35.2 µM)	30 (≈ 40.6 µM)	30 (≈ 40.6 µM)	Cc1noc2c1N=C(c1ccc([N+](=O)[O-])cc1)CC(c1cc(Cc3ccc(O)c(C4CC(c5ccc([N+](=O)[O-])cc5)=Nc5c(C)noc5C4)c3)ccc1O)C2 (stereo not given)	55.6	36.3	53.4
20 (≈ 31.8 µM)	14 (≈ 22.3 µM)	16 (≈ 25.4 µM)	22 (≈ 35 µM)	20 (≈ 31.8 µM)	16 (≈ 25.4 µM)	Cc1noc2c1N=C(c1ccco1)CC(c1cc(Cc3ccc(O)c(C4CC(c5ccco5)=Nc5c(C)noc5C4)c3)ccc1O)C2 (stereo not given)	30.2	12.5	10.3

Compound	MIC (Bacillus subtilis) [µg/mL]	MIC (Pseudomonas aeruginosa) [µg/mL]	MIC (Escherichia coli) [µg/mL]	MIC (Lactococcus lactis) [µg/mL]	MIC (Aspergillus flavus) [µg/mL]	MIC (Trichoderma viride) [µg/mL]	IC50 (HEK293) [µM]	IC50 (MCF7) [µM]	IC50 (MDA-MB-231) [µM]
CCn1cc(C(=O)O)c(=O)c2ccc(C)nc21 [NALIDIXIC ACID]	30 (≈ 129 µM)	30 (≈ 129 µM)	28 (≈ 121 µM)	25 (≈ 108 µM)	–	–	–	–	–
